# Screening results: PubChem, several laboratories
# Only some compounds are listed: those with a hit (about 7.2% of all), similar ones and a draw of the others.
# M1 agonist: M1 muscarinic receptor agonists, primary screen, CHO-M1 cells, Fluo-4 calcium, agonist mode | B-score at 10 µM | 64,000 tested, 3% active | AID 626, 2007 | Fluo-4 calcium fluorescence; hits give high values;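 active means fluorescence rise, raw or as B-score row- and column-corrected plate score, outside the 99.7% band of its plate's samples, either direction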
# BAP1 inh: inhibitors of BAP1 deubiquitinase, primary screen, biochemical, Ub-AMC fluorescence, kinetic. recombinant BAP1, Ub-AMC hydrolysis fluorescence kinetic; hits give low values. 72,000 tested, 0.48% active. Ubiquitin carboxyl-terminal hydrolase BAP1 (Homo sapiens), Q92560. calls only at 20 µM;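 active means activity remaining at or below 50% of control, provided the compound also passes the data quality filters; inactive means the rest, including low values that fail the filters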;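 further: 100% = DMSO wells rate and 0% = substrate alone blank rate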
# HEK293 NFkB inh: inhibitors of PMA/ionomycin-induced NF-kB reporter, primary screen, antigen receptor NF-kB inhibitor project, cell-based, HEK-293 luciferase reporter, luminescence | HEK-293 NF-kB luciferase reporter | inhibition, % at 3 µM | 62,000 tested, 0.21% active;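 active means inhibition above the mean of all tested compounds plus 3 SD, cut at about 40% in these data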;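 further: 0% = stimulated DMSO wells and 100% = 10 µM reference inhibitor 5653914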
#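 Reagent: PMA plus ionomycin mix as NF-kB-activating stimulus. Assay system: NF-kB luciferase reporter HEK-293 cells. Technique: luminescence from luciferase substrate reagent. Incubation: 1 h compound pre-incubation, 16 h PMA/ionomycin at 37 °C. Benchmarks: DMSO only as uninhibited control, 10 µM reference inhibitor as full inhibition. Repeats: tested once.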
# D1 mod: D1 CRE-luciferase signal change, two-sided – cell-based, HEK293 D1, dopamine EC30, D1 allosteric modulator project, primary screen. AID 641, 2007. D(1A) dopamine receptor (Homo sapiens), P21728. 58,000 tested, 5.9% active. B-score at 10 µM. dopamine EC30 potentiation; actives deviate in either direction;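 active means luminescence count or its row- and column-corrected plate score outside the 99.7% band of the plate's sample wells, on either side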
# Target sequence (P21728 whole entry, looked up): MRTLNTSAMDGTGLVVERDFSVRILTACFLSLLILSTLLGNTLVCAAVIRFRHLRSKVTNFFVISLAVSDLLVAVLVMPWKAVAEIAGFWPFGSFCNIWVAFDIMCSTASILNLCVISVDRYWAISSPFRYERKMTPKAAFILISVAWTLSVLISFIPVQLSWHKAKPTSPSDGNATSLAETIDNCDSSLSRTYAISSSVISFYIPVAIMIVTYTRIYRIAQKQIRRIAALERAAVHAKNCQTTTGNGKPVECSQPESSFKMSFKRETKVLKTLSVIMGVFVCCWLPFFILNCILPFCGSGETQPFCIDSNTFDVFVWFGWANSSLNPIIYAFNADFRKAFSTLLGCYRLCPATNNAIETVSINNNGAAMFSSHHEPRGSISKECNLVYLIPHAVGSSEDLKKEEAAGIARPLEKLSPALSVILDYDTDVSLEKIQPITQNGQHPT
# hDAT+cocaine: changed hDAT dopamine uptake under cocaine IC80, either direction, primary screen, cocaine antagonist project, cell-based, LLC-PK1 hDAT, [14C]-dopamine uptake, MLSMR. LLC-PK1 hDAT cells, [14C]-dopamine uptake with cocaine IC80; actives deviate in either direction. B-score at 10 µM. 110,000 tested, 1.3% active;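 active means Z score or B-score, a plate-position-corrected score, falls beyond the plate's 99.7% confidence bounds, in either direction; inactive means both scores lie inside the 99.7% bounds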;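 further: scored against the spread of the other compound wells on the same plate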
# M1 antagonist: antagonists of rat M1 muscarinic receptor | AID 628, 2007 | B-score at 10 µM | CHO-M1 cells, Fluo-4 calcium, ACh EC80 antagonist mode; hits give low values | 64,000 tested, 3.4% active;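 active means calcium fluorescence response, raw or row-and-column corrected B-score, differing from the plate sample mean either way at a set confidence level, mostly lower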
# M1 ag confirm: rat M1 muscarinic receptor agonists, confirmation, CHO-M1 cells, Fluo-4 calcium, duplicate retest | shares compounds with M1 agonist | Fluo-4 calcium fluorescence, agonist mode; actives lie on both sides | fluorescence change (max-min) at 10 µM | 1,700 tested, 19% active | AID 1488, 2009;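 active means fluorescence change differs from the solvent-only DMSO control mean at a set confidence level in both duplicate runs; inconclusive means differs from solvent-only control mean in just one of two runs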;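 further: an EC20 dose of acetylcholine follows compound addition during the same imaging run; raw fluorescence intensity difference in instrument units with no normalization to controls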
# M4 ag counter: agonist activity at rat M4 receptor, confirmation, counter-screen for M1 allosteric modulator project, cell-based, agonist mode; shares compounds with M1 agonist; CHO M4/Gqi5 cells, Fluo-4 calcium fluorescence; actives lie on both sides; fluorescence change (max-min) at 10 µM; 1,700 tested, 9% active;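 active means fluorescence change differing from the plate's solvent-only control wells at 99.7% confidence in both duplicates, whether higher or lower; inconclusive means differs from solvent controls in only one of two duplicates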
# The depositor's hits bear a star; i = inactive; u = inconclusive; x = no result given.
SMILES,M1 agonist,BAP1 inh,HEK293 NFkB inh,D1 mod,hDAT+cocaine,M1 antagonist,M1 ag confirm,M4 ag counter
COCc1[nH]nc2c1C(c1ccccc1Cl)C(C#N)=C(N)O2 (stereo not given),1.5*,i,9,x,-0.041,0.045,-8.9,-18
CCOC(=O)c1c(C)n(C)c2ccc(OCC(O)CN(CC)CC)cc12 (stereo not given),1.6,i,8,x,1.8,0.063,x,x
C1=C(CCNc2ncnc3nc[nH]c23)CCCC1,2.7*,i,-7,-5,-0.87,-0.6,u,-25
COc1ccc(CN(C2CCCC2)S(=O)(=O)c2ccc(-n3cnnn3)cc2)cc1,-0.1,i,18,x,-0.075,-0.016,x,x
C=CCOc1ccc(C2Oc3ccccc3C3CC(c4ccccc4)=NN32)cc1 (stereo not given),x,i,x,x,x,x,x,x
O=C(c1nn2c(c1Cl)NC(c1cccs1)CC2C(F)(F)F)N(Cc1ccccc1)c1ccccc1 (stereo not given),x,i,x,x,x,x,x,x
CCOC(=O)C1CCCN(CC(O)COc2ccc(OC)cc2C(C)(C)C)C1 (stereo not given),20*,i,21,-0.12,0.26,-6.7*,335*,-17
CCN(CC)CCOC(=O)c1ccc(N)cc1,x,i,x,x,x,x,x,x
CCCC(c1nnnn1Cc1ccccc1)N1CCN(c2ccccc2OC)CC1 (stereo not given),7.1*,i,-2,-0.0096,-0.85,-0.76,-15,-36
CCn1c(SCc2ccccc2Cl)nc2c1c(=O)[nH]c(=O)n2C,x,i,x,x,x,x,x,x
O=C(Nc1ccc(F)cc1)N(Cc1ccco1)Cc1cc2cc3c(cc2[nH]c1=O)OCO3,-2.5*,x,22,-0.2,-1.4,0.79,-13,-22
O=C(NCC(=O)N(Cc1cccs1)C(C(=O)NC1CCCC1)c1ccco1)c1cccs1 (stereo not given),3.2*,i,21,-1.9,0.019,-1.2,-17,u
CCN(CC)S(=O)(=O)c1ccc2oc(SCC3CN=C(c4ccc(OC)cc4)S3)nc2c1 (stereo not given),8.1*,x,11,-1.2,1.2,-0.81,-32*,u
Cc1ccc(OCc2nc(C#N)c(NCCCn3ccnc3)o2)cc1,-0.066,i,8,-0.12,0.66,-1.5,x,x
Cc1cc(-c2ccco2)c(C#N)c2nc3ccccc3n12,11*,x,8,1.4,-0.23,0.35,u,15
Cc1ccc(Oc2cccc(N3C(=O)c4cccc([N+](=O)[O-])c4C3=O)c2)cc1C,x,i,x,x,x,x,x,x
CN1C=CC(=C2C(=O)c3ccccc3C2=O)C=C1,33*,i,-15,-3.1,-0.8,2.6*,-30,u
Cn1c(C(=O)NCCN2CCc3ccccc3C2)cc2c(=O)n(C)c3ccccc3c21,2.9*,i,-1,-0.31,2.8,-2,u,-49
Cc1ccccc1OCC(=O)Nc1ccc2c(c1)oc1ccccc12,x,i,x,x,x,x,x,x
COc1ccc2[nH]c(=O)c(CN(Cc3cccnc3)C(=O)Nc3ccccc3)cc2c1,3.5*,x,16,x,0.55,-1,-28*,u
COc1ccc(NC(=O)c2ccc(N3C(=O)c4ccc([N+](=O)[O-])cc4C3=O)cc2)cc1,x,i,x,x,x,x,x,x
CC(C)n1nc(C(=O)OCC(=O)N(C)C2CCS(=O)(=O)C2)c2ccccc2c1=O (stereo not given),10*,i,13,0.23,1.2,1,-11,-39
Oc1ccc2cccnc2c1,15*,i,8,-0.98,0.2,-0.007,112*,46
COc1ccc(C(=O)Nc2ccccc2C(=O)NCc2ccco2)cc1OC,6.6*,i,0,x,0.7,-0.87,-2.9,-25
CCOC(=O)Cn1c(=O)c2c(nc(Br)n2Cc2ccccc2)n(C)c1=O,-0.19,i,-8,0.18,x,0.38,x,x
SMILES,M1 agonist,BAP1 inh,HEK293 NFkB inh,D1 mod,hDAT+cocaine,M1 antagonist,M1 ag confirm,M4 ag counter
CC(C)C(c1nnnn1C1CCCC1)N(C)C1CCCCC1 (stereo not given),9.7*,i,6,0.27,0.056,-0.09,-3.3,-17
CC(O)c1ccc(NC(=O)c2cnn3c2NC(c2ccco2)CC3C(F)(F)F)cc1 (stereo not given),x,i,x,x,x,x,x,x
O=C(c1ccccc1Cl)N1CCN(C2=NS(=O)(=O)c3ccccc32)CC1,x,i,x,x,x,x,x,x
CCCc1[nH]nc2c1C(CCc1ccccc1)C(C#N)=C(N)O2 (stereo not given),2.7*,i,13,-1,1.3,0.095,u,-24
Nc1c(C(=O)Nc2ccccc2)sc2nc(-c3ccco3)ccc12,2.8*,i,5,-0.46,0.1,-0.56,u,-57
c1ccc(-c2nnc(SCc3cn4ccsc4n3)o2)cc1,39*,i,9,0.76,0.42,-0.42,-13,-40
O=C(CCCc1nc(-c2ccc(Cl)cc2)no1)N1CCOCC1,-2.5*,i,17,-1.4,0.09,-0.65,u,-90*
O=C(N/N=C/c1ccc(Cl)cc1Cl)Nc1ccccc1,x,x,x,x,0.17,x,x,x
O=C(Nc1ccc(S(=O)(=O)N2CCCCCC2)cc1)c1ccco1,-0.85,i,6,0.015,0.18,-0.088,x,x
CS(=O)(=O)N(CC(=O)NCc1cccnc1)Cc1ccc(Cl)cc1,0.36,i,4,-0.38,-0.096,-0.29,x,x
O=C(c1ccccc1)N1CCCOC1c1ccccc1 (stereo not given),0.17,i,8,-0.095,-0.62,0.32,x,x
Clc1ccc(C(c2nnnn2C2CCCC2)N2CCSCC2)cc1 (stereo not given),8*,i,9,x,0.1,1,-19,u
CCn1cc(C(=O)Nc2ccc3c(c2)OCCO3)c2cc(OC)c(OC)cc2c1=O,4.1*,i,7,-0.91,1.4,-0.0093,u,-47
CCOC(=O)c1c(-c2ccccc2)oc2c1cc(OC(=O)c1ccc(S(=O)(=O)N3CCOCC3)cc1)c1ccccc12,x,i,x,x,x,x,x,x
CCOC(=O)c1c(NC(=O)CSc2nnc(Cc3ccccc3)o2)sc(C(C)=O)c1C,x,x,x,x,-0.66,x,x,x
COc1cccc(-n2nnc3c(=O)n(CC(=O)Nc4ccccc4C)cnc32)c1,x,x,x,x,0.28,x,x,x
